Assay outcomes from PubChem BioAssay.
An excerpt weighted towards active compounds, which were near 1.1% of everything screened.
DAGLB inh: diacylglycerol lipase beta (human) inhibition. Q8NCG7. HEK293T DAGLB membrane lysate, EnzChek fluorogenic substrate. inhibition, % at 5.17 µM. 340,000 tested, 0.059% active. AID 504411; in the data active = inhibition above about 34%;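 also: 0% = enzyme with vehicle and 100% = wells lacking enzyme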
HCV core dimer: HCV core protein dimerization inhibition. TR-FRET GST/Flag-core106 dimerization, 1536-well. 300,000 tested, 0.33% active. inhibition, % at 5 µM;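 active = inhibition above the mean of all tested compounds plus 3 SD, set per screening campaign, cut at about 45% in these data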
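Test system: GST/Flag-tagged HCV core106 proteins; Medium: KF-containing HEPES buffer, pH 7.45, DTT, CHAPS, BSA; Times: compound-protein-antibody incubation 4 h at 22.5 °C; Detection: TR-FRET 671 and 617 nm emission; Benchmarks: wells lacking GST-core106 and wells with excess unlabelled core106.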
NR2E3 ag-1: agonists of human NR2E3 nuclear receptor; Q9Y5X4; CHO-S Gal4-NCOR/VP16-NR2E3 two-hybrid, luciferase; inhibition of corepressor binding, % at 3.98 µM; 360,000 tested, 0.35% active;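 active = inhibition above the mean of all tested compounds plus 3 SD, cut at about 70% in these data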;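 also: 0% = DMSO with NR2E3 transfected cells and 100% = cells lacking NR2E3 construct; higher means lower luciferase signal from less NR2E3 corepressor binding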
Target sequence (Q9Y5X4 whole entry, looked up, the tested form may be a part): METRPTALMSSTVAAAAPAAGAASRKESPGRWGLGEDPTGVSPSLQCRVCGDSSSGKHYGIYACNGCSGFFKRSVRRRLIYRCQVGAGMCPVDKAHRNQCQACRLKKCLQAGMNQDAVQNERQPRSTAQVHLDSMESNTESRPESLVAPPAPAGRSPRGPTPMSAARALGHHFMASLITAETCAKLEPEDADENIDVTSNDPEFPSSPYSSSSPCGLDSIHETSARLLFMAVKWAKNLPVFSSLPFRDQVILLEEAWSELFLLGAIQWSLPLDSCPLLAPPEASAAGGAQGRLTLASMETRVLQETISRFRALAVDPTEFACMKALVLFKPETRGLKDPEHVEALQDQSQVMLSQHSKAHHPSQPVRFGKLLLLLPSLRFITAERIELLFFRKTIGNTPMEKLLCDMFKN
Vif inh: inhibitors of HIV Vif; HEK293T cells, Vif self-association by quenched fluorescence, imaging, 24 h; inhibition, % at 7.49 µM; 340,000 tested, 0.35% active; AID 602346; in the data active = inhibition above about 50%, passing the limit was not always enough; inconclusive = no clear call, values can overlap the other calls; inactive = below about 31%
MT1-MMP act inh: blocks activation of human MT1-MMP; P50281; HT1080 RFP-PRO-GFP cells, GFP/RFP ratio fluorescence, overnight; percent of plate control window, DMSO zero; GFP/RFP ratio change, % at 20 µM; 360,000 tested, 0.061% active;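 active = GFP/RFP ratio change of at least 30% with cell ATP level not reduced by more than half and red fluorescence within 50% of control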
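Assay system: HT1080 RFP-PRO-GFP cells | Dosing: 20 µM single dose, 1% DMSO | Incubation: Cells overnight before dosing, compound overnight, 37 °C, 5% CO2 | Evaluation: GFP/RFP fluorescence ratio | Control set: DMSO-only wells and HT1080 RFP-L50D-GFP cell wells as references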
NR2E3 ag-2: agonists of human nuclear receptor NR2E3. GST-NR2E3/biotin-RetCOR TR-FRET, 1536-well. inhibition of corepressor binding, % at 4.78 µM. 320,000 tested, 0.12% active. AID 2300;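 active = percent inhibition above the cutoff of mean plus 3 SD of all tested compounds, set per screening campaign, cut at about 20% in these data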;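 also: 0% = DMSO wells and 100% = biotin wells as full block of FRET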
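Material: NR2E3–RetCOR corepressor complex / Amount: 1.35 nM GST-NR2E3 / Medium: Tris pH 7.5 / Compound: single nominal compound dose of 4.8 µM / Incubation: 5 h at 4 °C / Technique: TR-FRET, Eu(K)-anti-GST donor, streptavidin-D2 acceptor, ex 340, em 617/671 nm / Read-out basis: percent loss of FRET ratio relative to control wells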
* = called active by the depositor; ? = inconclusive; . = no result given; + = active, no number.

SMILES	DAGLB inh	HCV core dimer	NR2E3 ag-1	Vif inh	MT1-MMP act inh	NR2E3 ag-2
O=C(NCO)c1cccnc1	-1.5	.	-0.2	8.0	0.3	.
CNS(=O)(=O)c1cc(S(=O)(=O)NC)c2cccc3c2c1NC3=O	1.9	-9.5	-4.1	-3.1	-3.6	1.9
Nn1c(SCC(=O)NC(=O)NCc2ccco2)nnc1-c1ccc(OC(F)F)cc1	1.4	78.9*	-5.6	-0.1	3.5	0.6
O=[N+]([O-])c1ccc(N2CCN(S(=O)(=O)c3ccc(Cl)cc3)CC2)cc1NCC1CCCO1 (stereo unspecified)	-1.2	0.7	-11.1	57.4*	3.2	0.3
CCCCn1c(SCC(=O)Nc2cc(C)on2)nc2ccccc2c1=O	-0.4	73.2*	-14.1	-2.1	-2.9	0.1
NC(=O)NC(CCC(=O)O)C(=O)O (stereo unspecified)	-0.5	0.5	-4.4	65.1*	-1.7	-1.3
CCN(CC)S(=O)(=O)c1ccc(OC)c(NC(=O)c2ccc(-n3cncn3)c([N+](=O)[O-])c2)c1	1.9	-2.0	-6.4	0.4	-0.5	-2.1
CN(CC1COc2ccccc2O1)C(=O)CCNS(=O)(=O)c1ccc(F)c(Cl)c1 (stereo unspecified)	0.5	.	3.6	-3.1	1.3	.
O=C(CN(C(=O)Cn1nnc(-c2ccc(F)cc2)n1)C1CCCC1)NC1CCCC1	-1.5	0.6	-2.4	66.7*	-0.9	0.4
CCOC(=O)C1=C(N)Oc2c(c(=O)[nH]c3ccccc23)C1c1ccccc1 (stereo unspecified)	-1.0	10.0	11.5	29.0	-4.2	0.8
Cc1nc(C)c(C(=O)NCc2ccc(Cl)cc2)o1	-4.4	-0.7	4.3	-4.5	1.9	5.7
Cc1ccccc1S(=O)(=O)Nc1nc2ccccc2nc1NCCO	2.7	-3.5	-34.7	51.5*	0.6	0.7
O=c1c2c3c(sc2n2cnnc2n1Cc1ccccc1)CN(Cc1ccccc1)CC3	3.8	51.0*	-18.6	-5.0	-3.6	-1.0
Nn1c(SCC(=O)NCCN2C(=O)CSC2=O)nnc1-c1ccc(OC(F)F)cc1	-1.1	1.1	-5.2	.	-3.5	2.9
O=C1C=CC(=O)c2c(O)c(N3CCN(CCOCCO)CC3)c(Br)c(O)c21	3.7	.	-26.1	72.1*	-12.8	.
NS(=O)(=O)c1ccc(NC(=O)CCC(=O)N2CCOCC2)cc1	-1.2	-3.3	-23.4	57.8*	3.1	3.7
CCN(C(=O)COc1ccc(C)cc1OC)c1cccc2ccccc12	3.0	.	14.1	56.6*	-6.1	.
Cc1ccc(C2=NOC(C)(c3nnc(-c4ccncc4)o3)C2)cc1 (stereo unspecified)	-1.6	-4.8	22.5	135.0*	6.6	-1.1
Cc1ccc(S(=O)(=O)N2[C@@H](c3ccccc3)C(C(=O)O)=CC[C@H]2c2ccc(C(C)C)cc2)cc1	3.4	19.4	2.6	.	1.9	1.9
Cc1noc(C)c1COC(=O)c1ccc(F)c(S(=O)(=O)N2CCCCC2)c1	-3.7	0.6	-24.9	-9.2	2.0	-0.1
COc1ccc(-c2nc3c(c(SCC(=O)Nc4cccc(O)c4)n2)Cc2c(CO)cnc(C)c2O3)cc1	3.4	70.6*	-13.4	11.3	4.8	-2.4
Cc1cc(SCC(=O)c2cccc([N+](=O)[O-])c2)nc(=O)[nH]1	-1.1	70.5*	-71.8	-5.6	1.2	-1.9
O=C(NCc1ccco1)/C(=C/c1ccc(C(F)(F)F)cc1)c1nc2ccccc2[nH]1	5.7	16.0	9.8	-6.1	-20.3	1.4
COc1cc(CNC(C)(C)CO)cc(Br)c1OCc1ccccc1	-3.2	-5.3	2.6	55.8*	1.7	2.9
NC(=O)c1c(NC(=O)CSc2nnc(-c3ccco3)n2-c2ccccc2)sc2c1CCC2	-1.5	72.3*	-12.9	.	-6.1	2.1
SMILES	DAGLB inh	HCV core dimer	NR2E3 ag-1	Vif inh	MT1-MMP act inh	NR2E3 ag-2
C1CCC(c2nn3c(-c4n[nH]c5c4CCC5)nnc3s2)CC1	1.0	50.9*	-4.0	-5.5	3.4	5.0
O=C(Nc1ccc(-n2nncc2-c2ccco2)cc1)c1cc2ccccc2oc1=O	4.6	77.5*	-52.6	11.4	-0.7	-3.2
COc1ccc(CC2NCCC3=CC(=O)CCC32)cc1O (stereo unspecified)	-1.8	1.2	-3.0	145.5*	2.5	0.2
CC1Cc2ccccc2N1Cc1cc(=O)n2ccsc2n1 (stereo unspecified)	2.9	68.0*	-34.0	5.0	-1.4	2.2
O=C(NCc1cccnc1)c1ccc(COc2cccc3ccccc23)o1	-0.4	61.3*	-18.7	.	-2.5	-1.9
COc1cccc(N2CCN(C(=O)CCCCCn3c(=S)[nH]c4cc5c(cc4c3=O)OCO5)CC2)c1	-0.6	16.1	-7.1	-2.7	5.8	4.5
Cc1ccc(NC(=O)COC(=O)c2cc(Cl)ccc2[N+](=O)[O-])cc1	-11.7	-3.1	3.1	9.6	1.5	-0.4
Cc1nc(-c2ccccn2)nc(N2CCOCC2)c1Cl	-2.0	1.1	13.3	-1.6	-0.7	-2.2
O=C1/C(=C/c2ccc(N3CCCC3)cc2)NC(=S)N1C1CC1	-92.6	-32.5	-13.9	54.4*	-226.2	-6.7
CC1(C(=O)NCc2ccccc2)CN(S(C)(=O)=O)CC(=O)N1C1CC1 (stereo unspecified)	.	.	.	.	5.8	.
Cc1oc(C(C)(C)C)cc1C(=O)NCc1ccc2c(c1)OCO2	-19.4	3.7	-13.3	-5.9	0.3	2.0
O=C(c1ccc(F)cc1)N1CCC(C(=O)N2CCN(S(=O)(=O)c3cccc(Cl)c3)CC2)CC1	1.1	-2.4	-28.1	-7.7	-1.1	0.9
COc1cc(NC(=O)c2ccc3c(SCC(=O)O)c4c(nc3c2)CCCC4)cc(OC)c1OC	-1.9	6.4	-1.4	2.4	4.2	-2.7
CCc1ccc(N=c2c([N+](=O)[O-])nn(-c3ccc4c(c3)OCCO4)n2O)cc1	7.6	11.7	-75.9	-0.2	1.6	-2.6
CC1CCN(S(=O)(=O)c2cccc3cccnc23)CC1	-3.3	-2.0	-16.5	-17.6	-2.1	1.7
Cc1ccc(CN2C(=O)C3CCCN3c3ccc(S(=O)(=O)N4CCOCC4)cc32)cc1 (stereo unspecified)	.	47.7*	.	.	.	-0.1
COc1ccc(-c2cc(-c3cccs3)c(C#N)c(SCC(=O)NCc3ccco3)n2)cc1	-1.2	19.9	-66.7	51.5*	7.6	2.1
Cn1nnnc1Sc1ncnc2scc(-c3cccc4c3sc3ccccc34)c12	4.5	.	47.8	-2.3	-3.2	.
Nc1ccc(C(=O)c2ccccc2C(=O)O)cc1Cl	-1.4	-3.0	-15.1	55.0*	8.5	-1.8
c1cc2c3c(cccc3c1)NC1(CCCCCC1)N2	9.2	51.7*	-7.0	-1.2	3.7	-0.2
CC1C(=O)N2CCCc3cc(NC(=O)C4CC4)cc1c32 (stereo unspecified)	1.7	-1.9	-6.1	2.6	1.6	-1.9
